From ChEMBL document CHEMBL4602721, “Discovery of Potent Inhibitors against P-Glycoprotein-Mediated Multidrug Resistance Aided by Late-Stage Functionalization of a 2-(4-(Pyridin-2-yl)phenoxy)pyridine Analogue” (J Med Chem, 2020) come the findings set out here.

Each structure is given as a SMILES string.

The target of series [1] is T1, ATP-dependent translocase ABCB1 (Homo sapiens, UniProt P08183). Kind of series: Reversal of Pgp-mediated DOX resistance in human SW620/AD300 cells assessed as potentiation of DOX-induced cytotoxicity by measuring inhibition of cell proliferation at 1 uM incubated for 48 hrs by SRB assay (reference value: 5.3 +/- 3 %). In kind it is cell-based. In general terms: The SRB assay estimates cell density from bound dye.
T1 sequence (P08183 whole entry): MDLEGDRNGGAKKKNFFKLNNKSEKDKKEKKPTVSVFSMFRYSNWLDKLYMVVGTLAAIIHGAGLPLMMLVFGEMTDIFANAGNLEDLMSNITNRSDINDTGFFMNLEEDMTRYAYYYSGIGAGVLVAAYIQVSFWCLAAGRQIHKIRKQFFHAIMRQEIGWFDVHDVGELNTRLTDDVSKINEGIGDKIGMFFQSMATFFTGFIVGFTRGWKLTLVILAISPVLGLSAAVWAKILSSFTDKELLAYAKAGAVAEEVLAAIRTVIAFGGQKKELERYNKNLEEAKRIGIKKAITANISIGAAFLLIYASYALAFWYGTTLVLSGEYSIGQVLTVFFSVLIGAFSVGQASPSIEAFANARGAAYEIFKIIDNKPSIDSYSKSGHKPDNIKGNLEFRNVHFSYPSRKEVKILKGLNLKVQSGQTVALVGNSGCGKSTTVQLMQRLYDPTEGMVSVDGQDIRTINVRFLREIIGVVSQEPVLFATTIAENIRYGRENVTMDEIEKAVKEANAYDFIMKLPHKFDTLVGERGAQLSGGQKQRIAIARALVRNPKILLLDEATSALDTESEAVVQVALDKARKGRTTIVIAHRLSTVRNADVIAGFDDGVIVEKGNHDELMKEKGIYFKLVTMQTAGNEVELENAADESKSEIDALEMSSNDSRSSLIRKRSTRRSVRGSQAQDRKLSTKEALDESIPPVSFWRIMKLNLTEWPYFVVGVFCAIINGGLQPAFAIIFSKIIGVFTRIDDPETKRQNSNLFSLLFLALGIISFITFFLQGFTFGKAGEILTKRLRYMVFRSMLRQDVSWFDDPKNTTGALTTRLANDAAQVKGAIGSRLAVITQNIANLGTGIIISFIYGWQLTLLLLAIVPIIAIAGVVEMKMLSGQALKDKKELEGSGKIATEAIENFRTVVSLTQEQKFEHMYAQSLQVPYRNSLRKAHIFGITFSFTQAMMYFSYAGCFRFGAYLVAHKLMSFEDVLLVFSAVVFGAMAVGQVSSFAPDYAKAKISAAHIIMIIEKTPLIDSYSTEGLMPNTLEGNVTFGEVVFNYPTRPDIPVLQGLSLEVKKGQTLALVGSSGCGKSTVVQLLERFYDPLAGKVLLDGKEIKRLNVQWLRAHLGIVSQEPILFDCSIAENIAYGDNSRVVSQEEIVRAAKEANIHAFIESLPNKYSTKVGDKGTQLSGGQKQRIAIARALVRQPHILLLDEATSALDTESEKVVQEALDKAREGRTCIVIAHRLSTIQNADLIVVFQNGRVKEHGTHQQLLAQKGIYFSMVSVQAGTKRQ

Series [2] concerns the target T1, ATP-dependent translocase ABCB1. Kind of series: Reversal of Pgp-mediated DOX resistance in human SW620/AD300 cells assessed as potentiation of DOX-induced cytotoxicity by measuring change in DOX IC50 at 1 uM incubated for 48 hrs by SRB assay relative to DOX alone. The class given is cell-based. The following applies: sw620/ad300, 48 h.
Series [3] can be described thus: Cytotoxicity against human SW620/AD300 cells assessed as cell growth inhibition at 10 uM incubated for 48 hrs by SRB assay relative to control. In kind it is cell-based. Particulars: read-out: GI.
The next series relates to K562/A02. Kind of series: Potentiation of DOX-induced anti tumor activity against human K562/A02 cells xenografted in BALB/c mouse assessed as tumor size at 3 mg/kg, iv administered every 2 days for 14 days measured during compound dosing by caliper method (reference value: 610 mm3). In kind it is functional. The method, boiled down:
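Mice bearing subcutaneous ABCB1-overexpressing K562/A02 xenografts treated with DOX alone, modulator alone, or combinations (verapamil as comparator) for 14 days; tumor volume measured every two days.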

For the compound `COc1cc2c(cc1OC)CN(C(=O)/C=C/c1c3n(c4ccccc14)C(c1cccs1)Oc1ccccc1-3)CC2` (stereo not given), the inhibition at 1 µM in series [1] was determined as 44.3%.
Same read-out and setting: to `COc1cc2c(cc1OC)CN(C(=O)/C=C/c1c3n(c4ccccc14)C(C1CCCCC1)Oc1ccccc1-3)CC2` (stereo not given) belongs 40.1%.
The same measure, in the same setting: next, `COc1ccc(C(=O)NNC(=O)/C=C/c2c(-c3ccccc3)n(C)c3ncccc23)cc1OC`: 10.9%.
On the same count and under the same terms, next, `COc1ccc(C(=O)NN2CC(c3c(-c4ccccc4)n(C)c4ncccc34)=CC2=O)cc1OC`: 14%; `Cn1c(-c2ccccc2)c(/C=C/C(=O)NN2Cc3ccccc3C2=O)c2cccnc21`: 18.5%.
For `COc1cc2c(cc1OC)CN(CCc1ccc(NC(=O)/C=C/c3ccc(Oc4c(I)cc(-c5ccccn5)cc4I)nc3)cc1)CC2`, the inhibition at 1 µM in series [1] turned out to be 53.2%. In addition, in series [2], the “fold change (FC)” value is given as 28.3.
`COc1cc2c(cc1OC)CN(CCc1ccc(NC(=O)/C=C/c3ccc(Oc4ccc(-c5ccccn5)c(F)c4)nc3)cc1)CC2`: the inhibition at 1 µM in series [1] is 49.8%.
Consider `COc1cc2c(cc1OC)CN(CCc1ccc(NC(=O)/C=C/c3ccc(Oc4ccc(-c5ccccn5)c(O)c4)nc3)cc1)CC2`, for which, in series [1], the inhibition at 1 µM worked out at 56.4%. Further, the “fold change (FC)” value in series [2] turned out to be 40.72.
On to `COc1cc2c(cc1OC)CN(CCc1ccc(NC(=O)/C=C/c3cc(-c4ccccn4)cc(C)c3Oc3ccccn3)cc1)CC2`, for which, in series [1], the inhibition at 1 µM was 64%. In addition, in series [3], the inhibition at 48 h, 10 µM was found to be 17%. Besides, in series [2], the “fold change (FC)” value amounted to 60.71.
With `COc1cc2c(cc1OC)CN(CCc1ccc(NC(=O)/C=C/c3ccc(Oc4ccc(-c5cccnc5)cc4)nc3)cc1)CC2`, the inhibition at 1 µM in series [1] came to 62.6%. Further, the inhibition at 48 h, 10 µM in series [3] was found to be 13.9%. The “fold change (FC)” value in series [2] is 85.62.
As to `COc1cc2c(cc1OC)CN(C(=O)/C=C/c1c(-c3ccccc3)nc3ccccn13)CC2`, in series [1], the inhibition at 1 µM was determined as 37.5%.
The same measure, in the same setting: next, `Cn1c(-c2ccccc2)c(/C=C/C(=O)NN2C(=O)c3ccccc3C2=O)c2cccnc21`: 18.9%.
Take `COc1cc2c(cc1OC)CN(CCc1ccc(NC(=O)C(O)c3c(-c4ccccc4)n(C)c4ccccc34)cc1)CC2` (stereo not given): the inhibition at 1 µM in series [1] was found to be 55.3%. Further, in series [2], the “fold change (FC)” value is listed as 30.35.
Regarding `COc1cc2c(cc1OC)CN(C(=O)/C=C/c1c3n(c4ccccc14)C(c1ccccc1)Oc1ccccc1-3)CC2` (stereo not given), the inhibition at 1 µM in series [1] was 41.4%.
On to `COc1ccc(CCN(C)CCCC(C#N)(c2ccc(OC)c(OC)c2)C(C)C)cc1OC` (stereo not given), for which the inhibition at 1 µM in series [1] worked out at 26.1%. Besides, the Activity in the series with K562/A02 amounted to 508 mm3.
On to `COc1cc2c(cc1OC)CN(S(=O)(=O)/C=C/c1c(-c3ccccc3)n(C)c3ccccc13)CC2`, for which the inhibition at 1 µM in series [1] was 25.4%.
For `COc1cc2c(cc1OC)CN(CCc1ccc(NC(=O)C3CC3c3ccc(Oc4ccc(-c5ccccn5)cc4)nc3)cc1)CC2` (stereo not given), in series [1], the inhibition at 1 µM stood at 59%. For the same compound, the “fold change (FC)” value in series [2] turned out to be 43.93.
Take `COc1cc2c(cc1OC)CN(CCc1ccc(NC(=O)/C=C/c3ccc(Oc4ccc(-c5ccccn5)c(C#N)c4)nc3)cc1)CC2`: the inhibition at 1 µM in series [1] stood at 58.3%. The inhibition at 48 h, 10 µM in series [3] was 13.9%. Also, the “fold change (FC)” value in series [2] was 54.74.
Consider `COc1cc2c(cc1OC)CN(CCc1ccc(NC(=O)/C=C/c3ccc(Oc4ccc(-c5ccccn5)cc4Br)nc3)cc1)CC2`, for which the inhibition at 1 µM in series [1] turned out to be 60.1%. For the same compound, the “fold change (FC)” value in series [2] stood at 47.7.
The matching figures for `COc1ccc2c(C)c(CC(=O)Nc3ccc(CCN4CCc5cc(OC)c(OC)cc5C4)cc3)c(=O)oc2c1`: 50.5% and 16.95.
Take `Cn1c(-c2ccccc2)c(/C=C/C(=O)Nc2nc3ccccc3s2)c2cccnc21`: the inhibition at 1 µM in series [1] was 44.7%.
The same measure, in the same setting: to `COc1cc2c(cc1OC)CN(C(=O)/C=C(\C)c1c(-c3ccccc3)n(C)c3ncccc13)CC2` belongs 44%.
On the same count and under the same terms, next, `COc1ccc(CN2CC(c3c(-c4ccccc4)n(C)c4ncccc34)=CC2=O)cc1OC`: 20.7%.
With `COc1cc2c(cc1OC)CN(CCc1ccc(NC(=O)/C=C/c3c(-c4ccccc4)n(C)c4ncccc34)cc1)CC2`, the inhibition at 1 µM in series [1] worked out at 63%. Further, the “fold change (FC)” value in series [2] was 40.72.
The matching figures for `COc1cc2c(cc1OC)CN(CCc1ccc(NC(=O)/C=C/c3ccc(Oc4ccc(-c5ccccn5)cc4C)nc3)cc1)CC2`: 55.1% and 45.12.
Take `COc1cc2c(cc1OC)CN(CCc1ccc(NC(=O)/C=C/c3ccc(Oc4cccc(-c5ccccn5)c4)nc3)cc1)CC2`: the inhibition at 1 µM in series [1] is 56.5%. In addition, the “fold change (FC)” value in series [2] was 44.52.
`COc1ccc(NC(=O)NC(=O)/C=C/c2c(-c3ccccc3)n(C)c3ncccc23)cc1OC`: the inhibition at 1 µM in series [1] is 23.3%.
On the same count and under the same terms, to `COc1cc2c(cc1OC)CN(S(=O)(=O)/C=C/c1c(-c3ccccc3)n(C)c3ncccc13)CC2` belongs 37.9%.
For `COc1cc2c(cc1OC)CN(CCc1ccc(NC(=O)/C=C/c3ccc(Oc4ccc(-c5ccccn5)cc4I)nc3)cc1)CC2`, in series [1], the inhibition at 1 µM is 59.2%. In addition, the “fold change (FC)” value in series [2] is on record as 43.93.
On to `COc1cc2c(cc1OC)CN(C(=O)/C=C/c1nc(-c3ccccn3)n(C)c1-c1ccccc1)CC2`, for which, in series [1], the inhibition at 1 µM worked out at 28.2%.
For `COc1cc2c(cc1OC)CN(CCc1ccc(NC(=O)c3ccc(Oc4ccc(-c5ccccn5)cc4)nc3)cc1)CC2`, in series [1], the inhibition at 1 µM was 36.1%.
Still for that read-out and setting: next, `COc1cc2c(cc1OC)CN(C(=O)/C=C(/c1c(-c3ccccc3)n(C)c3ncccc13)C(F)(F)F)CC2`: 32.5%.
Regarding `COc1cc2c(cc1OC)CN(CCc1ccc(NC(=O)/C=C/c3cccc(Oc4ccc(-c5ccccn5)cc4)n3)cc1)CC2`, the inhibition at 1 µM in series [1] was found to be 60.2%. The “fold change (FC)” value in series [2] is reported as 33.73.
Take `COc1cc2c(cc1OC)CN(C(=O)/C=C/c1c3n(c4ncccc14)Cc1ccccc1-3)CC2`: the inhibition at 1 µM in series [1] came out at 22.9%.
For the compound `COc1cc2c(cc1OC)CN(CCc1ccc(NC(=O)/C=C/c3ccc(Oc4cc(O)c(-c5ccccn5)c(O)c4)nc3)cc1)CC2`, the inhibition at 1 µM in series [1] amounted to 56.3%. Besides, the “fold change (FC)” value in series [2] amounted to 42.81.
Take `COc1cc2c(cc1OC)CN(CCc1ccc(NC(=O)/C=C/c3c(-c4ccccc4)oc4ccccc4c3=O)cc1)CC2`: the inhibition at 1 µM in series [1] amounted to 55.2%. Besides, the “fold change (FC)” value in series [2] amounted to 24.55.
With `COc1cc2c(cc1OC)CN(C(=O)/C=C/c1ccc(Oc3ccc(-c4ccccn4)cc3)nc1)CC2`, the inhibition at 1 µM in series [1] stood at 26.7%.
On the same count and under the same terms, to `COc1ccc(-c2nnc(/C=C/c3c(-c4ccccc4)n(C)c4ncccc34)o2)cc1OC` belongs 15.1%; to `[2H]c1c([2H])c(-c2ccccn2)c([2H])c([2H])c1Oc1ccc(/C=C/C(=O)Nc2ccc(CCN3CCc4cc(OC)c(OC)cc4C3)cc2)cn1`, 49.5%.
On to `COc1cc2c(cc1OC)CN(CCc1ccc(NC(=O)/C=C/c3ccc(Oc4ccc(-c5ccccn5)c(C)c4)nc3)cc1)CC2`, for which, in series [1], the inhibition at 1 µM amounted to 58.2%. Besides, the inhibition at 48 h, 10 µM in series [3] stood at 17.1%. For the same compound, the “fold change (FC)” value in series [2] came out at 68.14.
The matching figures for `COc1cc2c(cc1OC)CN(CCc1ccc(NC(=O)C(c3c(-c4ccccc4)n(C)c4ccccc34)N3CCOCC3)cc1)CC2` (stereo not given): 61.7%, 42% and 60.71.
As to `COc1cc2c(cc1OC)CN(C(=O)CCc1c(-c3ccccc3)n(C)c3ncccc13)CC2`, the inhibition at 1 µM in series [1] is 17.7%.
Same read-out and setting: to `COc1cc2c(cc1OC)CN(C(=O)/C=C/c1c3n(c4ncccc14)CCc1ccccc1-3)CC2` belongs 45.4%; to `COc1cc2c(cc1OC)CN(C(=O)/C=C/c1c(-c3ccccc3)n(C)c3ncccc13)CC2`, 40%; to `COc1cc2c(cc1OC)CN(CCc1ccc(NC(=O)/C=C/c3ccc(Oc4ccc(-c5ccccn5)cc4)nc3)cc1)CC2`, 41.8%.
In the case of `COc1cc2c(cc1OC)CN(C(=O)/C(F)=C/c1c(-c3ccccc3)n(C)c3ncccc13)CC2`, the inhibition at 1 µM in series [1] is 12.2%.
